Results on nine molecules are retold here after ChEMBL document CHEMBL1145517, “Kinetic characterization of squalene synthase from Trypanosoma cruzi: selective inhibition by quinuclidine derivatives” (Antimicrob Agents Chemother, 2007).

As a reminder, the IC50 is the concentration that inhibits the measured activity by half. Usually Km stands for the concentration of substrate that gives half-maximal velocity. What is called Vmax is the top rate of the reaction or transport when substrate is in excess.

One data set concerns the target T1, Squalene synthase (Homo sapiens, UniProt P37268).
T1 sequence (P37268 whole entry): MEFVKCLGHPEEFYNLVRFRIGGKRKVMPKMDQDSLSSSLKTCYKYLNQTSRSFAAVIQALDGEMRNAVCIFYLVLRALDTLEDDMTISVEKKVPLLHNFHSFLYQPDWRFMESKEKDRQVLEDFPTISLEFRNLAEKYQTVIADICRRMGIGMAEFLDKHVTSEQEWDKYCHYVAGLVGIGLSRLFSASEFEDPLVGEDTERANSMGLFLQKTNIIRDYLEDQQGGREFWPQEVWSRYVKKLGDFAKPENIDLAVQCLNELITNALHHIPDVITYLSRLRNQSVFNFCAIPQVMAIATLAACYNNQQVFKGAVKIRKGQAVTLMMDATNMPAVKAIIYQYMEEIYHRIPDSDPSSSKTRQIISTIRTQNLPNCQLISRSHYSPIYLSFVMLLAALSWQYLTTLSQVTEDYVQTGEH
Briefly: Inhibition of human recombinant squalene synthase. In outline:
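The enzyme source was extracts of E. coli expressing truncated human SQS. Activity was measured as [3H]FPP-to-squalene conversion at 0.5 μM FPP and 0.25 mM NADPH in pH 7.4 MOPS-NaOH with MgCl2, CHAPS, Tween 80 and DTT, for 5 min at 37°C. Reactions were stopped with NaOH, squalene was separated by silica TLC (toluene-ethyl acetate 9:1) and counted by scintillation, and IC50 was curve-fitted.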

Data set [1] can be described thus: Selectivity index, ratio of IC50 for human recombinant squalene synthase over IC50 for Trypanosoma cruzi squalene synthase. The essentials:
(§1)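 T. cruzi enzyme was purified TcSQS24/36; human SQS was E. coli extract expressing pHSS16. Stopped with NaOH, squalene carrier added, TLC in toluene-ethyl acetate 9:1, squalene zone counted by scintillation. Index = human IC50 / T. cruzi IC50.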

The nature of data set [2]: Selectivity index, ratio of IC50 for rat L6 cells over IC50 for intracellular Trypanosoma cruzi amastigotes. It counts as functional.
Data set [3] can be described thus: Inhibition of Trypanosoma cruzi recombinant squalene synthase. In outline: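 The enzyme was purified His-tagged T. cruzi SQS expressed in E. coli, truncated by 24 N-terminal and 36 C-terminal residues. Activity was measured as [3H]FPP-to-[3H]squalene conversion in pH 7.4 MOPS-NaOH with 20 mM MgCl2, 5 mM CHAPS, 1% Tween 80, 10 mM DTT, 0.25 mM NADPH and 0.5 μM FPP, 5 min at 37°C. Reactions were stopped with NaOH, squalene was separated by silica TLC and counted by scintillation, and IC50 was curve-fitted.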

The next data set relates to L6. The experiment in a line: Growth inhibition of rat L6 cells. It counts as cell-based.
Data set [4] concerns Trypanosoma cruzi. The experiment in a line: Antitrypanosomal activity against intracellular Trypanosoma cruzi amastigotes in rat L6 cells. It counts as functional, organism-based. The essentials: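 L6 rat myoblasts were seeded at 2,000 cells/well in RPMI 1640 with 10% FBS and 2 mM L-glutamine. After 24 h, 5,000 Tulahuen C2C4 trypomastigotes expressing lacZ were added with twofold serial drug dilutions. Plates were incubated 4 days at 37°C in 5% CO2. CPRG/Nonidet was then added, and colour was read at 540 nm after 2–4 h. IC50 came from the sigmoidal inhibition curve.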

For data set [5], the system named is Trypanosoma cruzi. The experiment in a line: Activity of Trypanosoma cruzi microsomal or mitochondrial squalene synthase.
The test system of data set [6] is Trypanosoma cruzi. The experiment in a line: Activity of Trypanosoma cruzi truncated squalene synthase 24/36. The essentials: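 Purified N-His-tagged TcSQS24/36 (E. coli, IMAC then MonoQ) in 50 mM MOPS-NaOH pH 7.4, 20 mM MgCl2, 5 mM CHAPS, 1% Tween 80, 10 mM DTT, 0.025 mg/ml BSA. [3H]FPP to [3H]squalene, 5 min at 37°C. FPP Km: 1–20 μM FPP with 2 mM NADPH. NADPH Km: 5–400 μM NADPH with 20 μM FPP. Nonlinear hyperbolic fits.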

The test system of a further data set is Saccharomyces cerevisiae. The experiment in a line: Activity of Saccharomyces cerevisiae C-terminal truncated squalene synthase.
Data set [7] relates to Leishmania mexicana. The experiment in a line: Activity of Leishmania mexicana microsomal or mitochondrial squalene synthase.
The test system of data set [8] is Leishmania mexicana. The experiment in a line: Activity of Leishmania mexicana glycosomal squalene synthase.
For data set [9], the system named is Trypanosoma cruzi. The experiment in a line: Activity of Trypanosoma cruzi glycosomal squalene synthase.
For the next data set, the species on record is Homo sapiens. Briefly: Activity of human double-truncated squalene synthase. In outline: as §1
Substrate in data set [10]: CC(C)=CCC/C(C)=C/CC/C(C)=C/COP(=O)(O)OP(=O)(O)O
The experiment in a line: (§2) Activity of human full length squalene synthase expressed in baculovirus.

Substrate in data set [11]: NC(=O)c1ccc[n+]([C@@H]2O[C@H](COP(=O)([O-])OP(=O)(O)OC[C@H]3O[C@@H](n4cnc5c(N)ncnc54)[C@H](OP(=O)(O)O)[C@@H]3O)[C@@H](O)[C@H]2O)c1
Described as §2.

For `CCOC(=O)c1ccc(C2=CN3CCC2CC3)cc1`, the results for the IC50 (on Squalene synthase; in data set [3]) were 7000 nM and 50 nM, respectively. Moreover, the Ratio IC50 in [1] was 140; in [2], 17.

In the case of `C1=C(Cc2ccc(-c3ccccc3)cc2)C2CCN1CC2`, the IC50 at Squalene synthase was greater than 20000 nM; with L6 it was 20.5 µM; in data set [3], 730 nM; in the data set on Trypanosoma cruzi [4] it was 4.7 µM. The Ratio IC50 in [1] is greater than 27; in data set [2] it was 4.4.

Turning to `CO[C@H]1CN(c2ccc(C#C[C@@]3(O)CN4CCC3CC4)c(Cc3ccccc3)n2)C[C@H]1O`, the values for the IC50 (on Squalene synthase; in data set [3]; in the data set with Trypanosoma cruzi [4]) were 1.5 nM, 0.84 nM and 0.008 µM, respectively. Also, in [1], the Ratio IC50 amounted to 1.8.

In the case of `O[C@]1(C#Cc2cccc(OCc3ccccc3)c2)CN2CCC1CC2`, the IC50 was greater than 20000 nM on Squalene synthase, 45 µM with L6, 1500 nM in data set [3] and 9.6 µM with Trypanosoma cruzi [4]. Moreover, the Ratio IC50 in [1] is greater than 13; in data set [2] it was 4.7.

As for `C(#Cc1ccc(OCc2ccccc2)cc1)C1=CN2CCC1CC2`, the IC50 at Squalene synthase stood at 250 nM; in the data set with L6, 47.2 µM; in [3], 830 nM; with Trypanosoma cruzi [4], 3.1 µM. Moreover, the Ratio IC50 in data set [1] was found to be 0.3; in [2], 15.

Take `NC(=O)c1ccc[n+]([C@@H]2O[C@H](COP(=O)([O-])OP(=O)(O)OC[C@H]3O[C@@H](n4cnc5c(N)ncnc54)[C@H](OP(=O)(O)O)[C@@H]3O)[C@@H](O)[C@H]2O)c1`: the Km with Trypanosoma cruzi [5] amounted to 33 µM; in the data set on Trypanosoma cruzi [6], 23.3 µM; in the data set with Saccharomyces cerevisiae, 530 µM; with Leishmania mexicana [7], 57 µM; with Leishmania mexicana [8], 62 µM; in the data set with Trypanosoma cruzi [9] it was 40 µM. Also, the Vmax worked out at 0.76 nmol/min/mg in the data set on Trypanosoma cruzi [5]; 1850 nmol/min/mg with Trypanosoma cruzi [6]; 0.84 nmol/min/mg with Leishmania mexicana [7]; 0.58 nmol/min/mg in the data set on Leishmania mexicana [8]; 0.43 nmol/min/mg in the data set with Trypanosoma cruzi [9].

As for `CC(C)=CCC/C(C)=C/CC/C(C)=C/COP(=O)(O)OP(=O)(O)O`, the Km came to 2.3 µM in the data set on Trypanosoma cruzi [5]; 5.25 µM with Trypanosoma cruzi [6]; 2.5 µM with Saccharomyces cerevisiae; 2.8 µM in the data set on Leishmania mexicana [7]; 3.2 µM in the data set on Leishmania mexicana [8]; 2.8 µM in the data set filed under Homo sapiens. Also, the Km in the data set on Trypanosoma cruzi [9] worked out at 2.8 µM. In addition, the Vmax with Trypanosoma cruzi [5] was found to be 1.18 nmol/min/mg; in the data set with Trypanosoma cruzi [6], 1430 nmol/min/mg; in the data set with Leishmania mexicana [7] it was 0.98 nmol/min/mg; in the data set with Leishmania mexicana [8] it was 0.75 nmol/min/mg; in the data set on Trypanosoma cruzi [9], 0.97 nmol/min/mg.

For the molecule `COCCCOc1ccc(C#C[C@@]2(O)CN3CCC2CC3)c(Cc2ccccc2)n1`, the IC50 is 6 nM at Squalene synthase, 3.52 nM in data set [3] and 0.011 µM in the data set with Trypanosoma cruzi [4]. Besides, the Ratio IC50 in [1] was 1.7.

B1: Squalene synthase (Homo sapiens), P37268 (protein)
chain: MEFVKCLGHPEEFYNLVRFRIGGKRKVMPKMDQDSLSSSLKTCYKYLNQTSRSFAAVIQALDGEMRNAVCIFYLVLRALDTLEDDMTISVEKKVPLLHNFHSFLYQPDWRFMESKEKDRQVLEDFPTISLEFRNLAEKYQTVIADICRRMGIGMAEFLDKHVTSEQEWDKYCHYVAGLVGIGLSRLFSASEFEDPLVGEDTERANSMGLFLQKTNIIRDYLEDQQGGREFWPQEVWSRYVKKLGDFAKPENIDLAVQCLNELITNALHHIPDVITYLSRLRNQSVFNFCAIPQVMAIATLAACYNNQQVFKGAVKIRKGQAVTLMMDATNMPAVKAIIYQYMEEIYHRIPDSDPSSSKTRQIISTIRTQNLPNCQLISRSHYSPIYLSFVMLLAALSWQYLTTLSQVTEDYVQTGEH
With B1, the results for the Km in [10] and in data set [11] were 2.3 µM and 430 µM, respectively. Also, the Vmax was 4800 nmol/min/mg in data set [10] and 3800 nmol/min/mg in data set [11].
